Measurements: ChEMBL document CHEMBL1140975, “Synthesis and antimalarial activity of carbamate and amide derivatives of 4-anilinoquinoline” (Eur J Med Chem, 2008)
Calls of active or inactive are those of the source. The rule behind the calls is not given here.

Tested on: not listed separately
Assay: Selectivity index, ratio of IC50 for human MRC5 cells to IC50 for chloroquine-resistant Plasmodium falciparum FcB1R/Colombia
Format: toxicity, cell-based
Conditions: read-out: Ratio CC50/IC50
Outline: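 SI is CC50 on MRC-5 over IC50 against FcB1R. MRC-5 cells were seeded at 5000 per well and treated after 24 h with two-fold dilutions in RPMI + 5% FCS (DMSO <0.5%). Incubation was 7 days at 37 °C, 5% CO2. Read-out was MTT, as % reduction of absorbance at 540 nm versus untreated cultures. CC50 is the concentration giving 50% cytotoxicity.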

| SMILES | selectivity ratio |
| --- | --- |
| CN(C)CCNC(=O)c1cc(NC(=O)CN2CCCCC2)cc(Nc2ccnc3cc(Cl)ccc23)c1 | 478 |
| O=C(CN1CCCCC1)Nc1cc(Nc2ccnc3cc(Cl)ccc23)cc(C(=O)NCCN2CCCC2)c1 | 1024 |
| CN1CCN(C(=O)c2cc(NC(=O)CN3CCCCC3)cc(Nc3ccnc4cc(Cl)ccc34)c2)CC1 | 833 |
| O=C(CN1CCCCC1)Nc1cc(COC(=O)CCCCN2CCOCC2)cc(Nc2ccnc3cc(Cl)ccc23)c1 | 887 |
| O=C(CN1CCCCC1)Nc1cc(COC(=O)CN2CCCCC2)cc(Nc2ccnc3cc(Cl)ccc23)c1 | 231 |
| CCN(CC)CCCCC(=O)OCc1cc(NC(=O)CN2CCCCC2)cc(Nc2ccnc3cc(Cl)ccc23)c1 | 89 |
| O=C(CN1CCCCC1)Nc1cc(COC(=O)CCCCCN2CCCCC2)cc(Nc2ccnc3cc(Cl)ccc23)c1 | 456 |
| CN(C)CCCNCc1cc(NC(=O)CN2CCCCC2)cc(Nc2ccnc3cc(Cl)ccc23)c1 | 174 |
| O=C(CN1CCCCC1)Nc1cc(Nc2ccnc3cc(Cl)ccc23)cc(C(=O)N2CCN(Cc3ccccc3)CC2)c1 | 296 |
| O=C(CN1CCCCC1)Nc1cc(COC(=O)CCN2CCCCC2)cc(Nc2ccnc3cc(Cl)ccc23)c1 | 158 |
| CN(C)CCNC(=O)OCc1cc(NC(=O)CN2CCCCC2)cc(Nc2ccnc3cc(Cl)ccc23)c1 | 304 |
| O=C(CN1CCCCC1)Nc1cc(COC(=O)CCCCN2CCCCC2)cc(Nc2ccnc3cc(Cl)ccc23)c1 | 806 |
| O=C(CN1CCCCC1)Nc1cc(Nc2ccnc3cc(Cl)ccc23)cc(C(=O)N2CCCCC2)c1 | > 112 |
| O=C(CN1CCCCC1)Nc1cc(CNCCN2CCCCC2)cc(Nc2ccnc3cc(Cl)ccc23)c1 | 648 |
| CCN(CC)Cc1cc(Nc2ccnc3cc(Cl)ccc23)ccc1O.Cl | 2500 |

Tested on: not listed separately
Assay: Cytotoxicity against human MRC5 cells after 7 days by MTT assay
Format: cell-based
Conditions: not given
Outline: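 MRC-5 human embryonic lung cells were seeded at 5000 per well and washed after 24 h. Two-fold drug dilutions were added in RPMI + 5% FCS, with final DMSO below 0.5%. Plates were held at 37 °C in 5% CO₂ for 7 days. MTT absorbance at 540 nm was compared with untreated controls. CC₅₀ is the concentration causing 50% cytotoxicity.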

| SMILES | CC50 at 168 h |
| --- | --- |
| CN(C)CCNC(=O)c1cc(NC(=O)CN2CCCCC2)cc(Nc2ccnc3cc(Cl)ccc23)c1 | 15000 nM |
| O=C(CN1CCCCC1)Nc1cc(Nc2ccnc3cc(Cl)ccc23)cc(C(=O)NCCN2CCCC2)c1 | 17000 nM |
| CN1CCN(C(=O)c2cc(NC(=O)CN3CCCCC3)cc(Nc3ccnc4cc(Cl)ccc34)c2)CC1 | 16000 nM |
| O=C(CN1CCCCC1)Nc1cc(Nc2ccnc3cc(Cl)ccc23)cc(C(=O)N2CCN(Cc3ccccc3)CC2)c1 | 15000 nM |
| CN(C)CCNC(=O)OCc1cc(NC(=O)CN2CCCCC2)cc(Nc2ccnc3cc(Cl)ccc23)c1 | 3100 nM |
| O=C(CN1CCCCC1)Nc1cc(Nc2ccnc3cc(Cl)ccc23)cc(C(=O)N2CCCCC2)c1 | > 32000 nM |
| CCN(CC)Cc1cc(Nc2ccnc3cc(Cl)ccc23)ccc1O.Cl | 12000 nM |

Tested on: Plasmodium berghei
Assay: Antimalarial activity as increased MST in Plasmodium berghei ANKA 65 infected Swiss CD1 mice (Mus musculus) at 40 mg/kg peroral dose day 1 followed by intraperitoneal dose for 4 days
Format: functional
Conditions: route oral
Outline: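 Female Swiss CD-1 mice, four weeks old, 20-25 g, three per group. Infected ip with about 10^7 P. berghei ANKA 65 parasitized erythrocytes from a donor mouse. Dosed orally at 40 mg/kg in 100% DMSO at infection, then ip for the following 4 days. Controls were infected DMSO-dosed mice. Excess MST is the percent prolongation of mean survival time over controls.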

| SMILES | Activity |
| --- | --- |
| CN1CCN(C(=O)c2cc(NC(=O)CN3CCCCC3)cc(Nc3ccnc4cc(Cl)ccc34)c2)CC1 | 150% |
| O=C(CN1CCCCC1)Nc1cc(COC(=O)CCCCN2CCOCC2)cc(Nc2ccnc3cc(Cl)ccc23)c1 | 73% |

Species: Mus musculus
Assay: Toxicity in Plasmodium berghei ANKA 65 infected Swiss CD1 mice (Mus musculus)
Format: organism-based
Conditions: in vivo

| SMILES | Activity |
| --- | --- |
| CN1CCN(C(=O)c2cc(NC(=O)CN3CCCCC3)cc(Nc3ccnc4cc(Cl)ccc34)c2)CC1 | Non-toxic |
| O=C(CN1CCCCC1)Nc1cc(COC(=O)CCCCN2CCOCC2)cc(Nc2ccnc3cc(Cl)ccc23)c1 | Non-toxic |
| CCN(CC)Cc1cc(Nc2ccnc3cc(Cl)ccc23)ccc1O.Cl | Non-toxic |

Tested on: Plasmodium falciparum
Assay: Antimalarial activity after 24 hrs against chloroquine-resistant Plasmodium falciparum K1/Thailand by [3H]hypoxanthine uptake
Format: functional, organism-based
Conditions: not given
Outline: (§1)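 Asynchronous P. falciparum cultures on human erythrocytes (1% parasitaemia, 1% final haematocrit) exposed to serial dilutions of drug for 24 h at 37 °C, then [3H]hypoxanthine added for another 24 h. Cells freeze-thawed, harvested onto glass-fibre filters and scintillation counted. Incorporation compared with drug-free control on the same plate. IC50 taken from concentration-response curve, mean ± SD of independent experiments. DMSO ≤0.1%.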

| SMILES | IC50 |
| --- | --- |
| CN1CCN(C(=O)c2cc(NC(=O)CN3CCCCC3)cc(Nc3ccnc4cc(Cl)ccc34)c2)CC1 | 51.2 nM |
| CCN(CC)Cc1cc(Nc2ccnc3cc(Cl)ccc23)ccc1O.Cl | 9.4 nM |

Tested on: Plasmodium falciparum
Assay: Antimalarial activity against chloroquine-sensitive Plasmodium falciparum THAI/Thailand as [3H]hypoxanthine uptake after 24 hrs by semi-automated micro dilution
Format: functional, organism-based
Conditions: not given
Outline: as §1

| SMILES | IC50 |
| --- | --- |
| CN1CCN(C(=O)c2cc(NC(=O)CN3CCCCC3)cc(Nc3ccnc4cc(Cl)ccc34)c2)CC1 | 38.4 nM |
| CCN(CC)Cc1cc(Nc2ccnc3cc(Cl)ccc23)ccc1O.Cl | 4.6 nM |

Tested on: Plasmodium berghei
Assay: Antimalarial activity as reduced parasitaemia in Plasmodium berghei ANKA 65 infected Swiss CD1 mice (Mus musculus) at 10 mg/kg/day peroral dose then intraperitoneal dose for 4 days
Format: functional
Design: scale not given: the % may be the effect or the level left
Conditions: route oral
Outline: (§2)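 Female Swiss CD-1 mice (4 weeks old, 20–25 g), three per group, infected intraperitoneally with about 10⁷ P. berghei ANKA 65-parasitized erythrocytes from an infected donor. The first dose was given orally in 100% DMSO at infection, then intraperitoneally on the following 4 days. Infected DMSO-dosed mice served as controls. Read-outs were parasitaemia reduction at day 4 and excess MST, the % prolongation of mean survival time versus controls.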

| SMILES | Activity |
| --- | --- |
| CCN(CC)Cc1cc(Nc2ccnc3cc(Cl)ccc23)ccc1O.Cl | 100% |

Tested on: Plasmodium berghei
Assay: Antimalarial activity as reduced parasitaemia in Plasmodium berghei ANKA 65 infected Swiss CD1 mice (Mus musculus) at 40 mg/kg/day peroral dose then intraperitoneal for 4 days
Format: functional
Design: scale not given: the % may be the effect or the level left
Conditions: route oral
Outline: as §2

| SMILES | Activity |
| --- | --- |
| CN1CCN(C(=O)c2cc(NC(=O)CN3CCCCC3)cc(Nc3ccnc4cc(Cl)ccc34)c2)CC1 | 99.96% |
| O=C(CN1CCCCC1)Nc1cc(COC(=O)CCCCN2CCOCC2)cc(Nc2ccnc3cc(Cl)ccc23)c1 | 99.8% |

Tested on: Plasmodium berghei
Assay: Antimalarial activity as increased mean survival time in Plasmodium berghei ANKA 65 infected Swiss CD1 mice (Mus musculus) at 10 mg/kg peroral dose day 1 with intraperitoneal dose over 4 days
Format: functional, organism-based
Design: dose 10 mg/kg
Conditions: not given
Outline: as §2

| SMILES | Activity |
| --- | --- |
| CCN(CC)Cc1cc(Nc2ccnc3cc(Cl)ccc23)ccc1O.Cl | Active |

Tested on: Plasmodium falciparum
Assay: Antimalarial activity after 24 hrs against chloroquine-resistant Plasmodium falciparum FcB1R/Colombia by [3H]hypoxanthine uptake
Format: functional, organism-based
Conditions: not given
Outline: as §1

| SMILES | IC50 |
| --- | --- |
| CN(C)CCNC(=O)c1cc(NC(=O)CN2CCCCC2)cc(Nc2ccnc3cc(Cl)ccc23)c1 | 31.4 nM |
| O=C(CN1CCCCC1)Nc1cc(Nc2ccnc3cc(Cl)ccc23)cc(C(=O)NCCN2CCCC2)c1 | 16.6 nM |
| CN1CCN(C(=O)c2cc(NC(=O)CN3CCCCC3)cc(Nc3ccnc4cc(Cl)ccc34)c2)CC1 | 19.2 nM |
| O=C(CN1CCCCC1)Nc1cc(Nc2ccnc3cc(Cl)ccc23)cc(C(=O)N2CCN(Cc3ccccc3)CC2)c1 | 50.6 nM |
| CN(C)CCNC(=O)OCc1cc(NC(=O)CN2CCCCC2)cc(Nc2ccnc3cc(Cl)ccc23)c1 | 10.2 nM |
| O=C(CN1CCCCC1)Nc1cc(Nc2ccnc3cc(Cl)ccc23)cc(C(=O)N2CCCCC2)c1 | 286 nM |
| O=C(CN1CCCCC1)Nc1cc(CNCCN2CCCCC2)cc(Nc2ccnc3cc(Cl)ccc23)c1 | 6.6 nM |
| CCN(CC)Cc1cc(Nc2ccnc3cc(Cl)ccc23)ccc1O.Cl | 4.8 nM |
